Laboratory results taken from ChEMBL document CHEMBL3085721, “Nonhydrolyzable ATP analogues as selective inhibitors of human NPP1: a combined computational/experimental study” (J Med Chem, 2013).

Experiments:
[1] = target: T1, Ectonucleoside triphosphate diphosphohydrolase 1 (Homo sapiens) (UniProt P49961); assay: Inhibition of human NTPDase1 assessed as amount of inorganic phosphate released using ATP as the substrate preincubated at 100 uM for 3 mins before substrate addition after 15 mins by malachite green reagent method
T1 sequence (whole entry): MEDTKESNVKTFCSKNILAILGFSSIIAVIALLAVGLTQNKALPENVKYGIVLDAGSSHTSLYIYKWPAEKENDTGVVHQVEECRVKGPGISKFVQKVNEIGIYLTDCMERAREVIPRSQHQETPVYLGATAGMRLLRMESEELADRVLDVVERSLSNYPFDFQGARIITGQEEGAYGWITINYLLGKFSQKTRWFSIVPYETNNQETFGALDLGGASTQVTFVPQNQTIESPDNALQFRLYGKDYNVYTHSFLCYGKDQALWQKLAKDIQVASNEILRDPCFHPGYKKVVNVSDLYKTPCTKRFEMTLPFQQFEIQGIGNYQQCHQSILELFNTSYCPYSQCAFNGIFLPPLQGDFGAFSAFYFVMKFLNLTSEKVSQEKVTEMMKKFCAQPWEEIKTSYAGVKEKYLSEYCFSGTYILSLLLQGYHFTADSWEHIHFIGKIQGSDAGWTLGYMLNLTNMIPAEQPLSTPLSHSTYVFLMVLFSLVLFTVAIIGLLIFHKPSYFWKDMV
How it was run: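 Crude extracts of COS-7 cells transiently transfected with human NTPDase1, -2, -3 or -8, preincubated 3 min at 37 °C in Tris-Ringer medium pH 7.4 with analogue (final 100 μM). Started with 100 μM ATP, stopped after 15 min with malachite green; released Pi read at 630 nm. ATP alone set as 100%. Mean ± SD of 3−6 experiments in triplicate.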

[2] = target: T2, Ectonucleotide pyrophosphatase/phosphodiesterase family member 3 (Homo sapiens) (UniProt O14638); assay: Inhibition of human NPP3 expressed in COS7 cells assessed as production of p-nitrophenol using pnp-TMP as the substrate preincubated at 100 uM for 3 mins before substrate addition measured after 15 mins […]; format: cell-based; conditions: COS-7
T2 sequence (whole entry): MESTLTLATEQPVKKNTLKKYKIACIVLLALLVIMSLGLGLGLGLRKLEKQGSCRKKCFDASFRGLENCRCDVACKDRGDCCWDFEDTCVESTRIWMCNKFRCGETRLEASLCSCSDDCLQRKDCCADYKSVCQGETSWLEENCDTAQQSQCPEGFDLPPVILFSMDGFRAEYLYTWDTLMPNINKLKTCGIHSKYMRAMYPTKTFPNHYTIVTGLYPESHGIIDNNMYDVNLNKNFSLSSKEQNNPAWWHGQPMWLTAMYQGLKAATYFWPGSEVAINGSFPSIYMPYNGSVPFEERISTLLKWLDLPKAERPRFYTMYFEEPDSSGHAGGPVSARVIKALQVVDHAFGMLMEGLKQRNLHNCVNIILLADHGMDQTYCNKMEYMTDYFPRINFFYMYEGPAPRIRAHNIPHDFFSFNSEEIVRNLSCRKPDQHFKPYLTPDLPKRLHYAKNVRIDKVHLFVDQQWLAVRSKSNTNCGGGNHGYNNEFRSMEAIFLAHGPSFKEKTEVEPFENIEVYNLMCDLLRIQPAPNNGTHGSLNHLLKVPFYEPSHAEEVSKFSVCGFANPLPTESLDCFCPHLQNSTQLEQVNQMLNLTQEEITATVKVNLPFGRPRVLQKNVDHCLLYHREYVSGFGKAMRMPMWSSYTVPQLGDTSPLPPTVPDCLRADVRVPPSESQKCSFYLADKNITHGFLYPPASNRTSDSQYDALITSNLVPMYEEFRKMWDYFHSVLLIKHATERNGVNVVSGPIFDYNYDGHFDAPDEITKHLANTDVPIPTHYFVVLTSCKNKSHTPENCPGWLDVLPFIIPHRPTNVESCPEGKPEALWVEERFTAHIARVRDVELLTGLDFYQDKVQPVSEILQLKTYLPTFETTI
How it was run: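 Crude extracts of COS-7 cells transiently transfected with human NPP1 or NPP3, preincubated 3 min at 37 °C in 1 mM CaCl2, 140 mM NaCl, 5 mM KCl, 50 mM Tris pH 8.5 with analogue at 100 μM. Reaction started with 100 μM pnp-TMP; p-nitrophenol at 410 nm after 15 min. Activity without analogue set as 100%. Mean ± SD of 3−6 experiments in triplicate.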

Compound	inhibition [1] [%]	inhibition [2] [%]
B[P@@](=O)(OC[C@H]1O[C@@H](n2cnc3c(N)nc(SC)nc32)[C@H](O)[C@@H]1O)OP(=O)(O)C(F)(F)P(=O)(O)O	50	50
CSc1nc(N)c2ncn([C@@H]3O[C@H](COP(=O)(O)C(F)(F)P(=O)(O)O)[C@@H](O)[C@H]3O)c2n1	< 18	50

More lines, now with the values ahead:

inhibition [1] [%]	inhibition [2] [%]	Compound
< 18	–	B[P@](=O)(OC[C@H]1O[C@@H](n2cnc3c(N)ncnc32)[C@H](O)[C@@H]1O)OP(=O)(O)CP(=O)(O)O
< 18	–	B[P@](=O)(OC[C@H]1O[C@@H](n2cnc3c(N)nc(SC)nc32)[C@H](O)[C@@H]1O)OP(=O)(O)CP(=O)(O)O
< 18	–	B[P@@](=O)(OC[C@H]1O[C@@H](n2cnc3c(N)ncnc32)[C@H](O)[C@@H]1O)OP(=O)(O)CP(=O)(O)O
